The values below come from ChEMBL document CHEMBL1759840, “2,3-Substituted quinoxalin-6-amine analogs as antiproliferatives: a structure-activity relationship study” (2011).

Activity calls are given as the source filed them. No cut-off for these calls is given here.

What all share (assay type): functional
One assay relates to A549. The assay is described as follows: Growth inhibition of human A549 cells at 20 uM after 72 hrs by alamar blue assay. The settings on record: for inhibition of growth at 20 µM: A549, 72 h, read-out: GI. The essentials: (§1)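 Single-concentration screen at 20 μM with 72 h exposure across a panel of cancer lines: lung A549, pancreatic AsPC1, colon HT29, breast MDA-MB-231, prostate PC3, ovarian SKOV3 and bone U2OS. Growth inhibition read after 72 h.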

The test system of the next assay is ASPC1. The assay is described as follows: Growth inhibition of human AsPC1 cells at 20 uM after 72 hrs by alamar blue assay. The settings on record: for inhibition of growth at 20 µM: ASPC1, 72 h, read-out: GI. The essentials:
as §1
(In general: Resazurin is reduced to fluorescent resorufin, in cell work by metabolically active cells.)

The subject of the next assay is HT-29. The experiment in a line: Growth inhibition of human HT-29 cells at 20 uM after 72 hrs by alamar blue assay. The settings on record: for inhibition of growth at 20 µM: HT-29, 72 h, read-out: GI. The method, boiled down:
as §1

The next assay has as its system MDA-MB-231. The assay is described as follows: Growth inhibition of human MDA-MB-231 cells at 20 uM after 72 hrs by alamar blue assay. The settings on record: for inhibition of growth at 20 µM: MDA-MB-231, 72 h, read-out: GI. The method, boiled down:
as §1

In the next assay the test system is PC-3. The assay is described as follows: Growth inhibition of human PC3 cells at 20 uM after 72 hrs by alamar blue assay. Conditions: for inhibition of growth at 20 µM: PC-3, 72 h, read-out: GI. The essentials: as §1
A further assay concerns SK-OV-3. The experiment in a line: Growth inhibition of human SKOV3 cells at 20 uM after 72 hrs by alamar blue assay. The settings on record: for inhibition of growth at 20 µM: SK-OV-3, 72 h, read-out: GI. The method, boiled down:
as §1

Another assay concerns U2OS. The assay is described as follows: Growth inhibition of human U2OS cells at 20 uM after 72 hrs by alamar blue assay. The settings on record: for inhibition of growth at 20 µM: read-out: GI. The essentials:
as §1

Consider `Cc1nc2ccc(NC(=O)Nc3ccccc3)cc2nc1C`, for which the “growth inhibition (GI)” value with A549, in the assay on ASPC1, in the assay with HT-29, with MDA-MB-231, in the assay on PC-3 and in the assay with SK-OV-3 was “inactive” throughout. In the assay on U2OS, the “growth inhibition (GI)” value was “inactive”.

As for `S=C(Nc1ccccc1)Nc1ccc2nc(-c3ccco3)c(-c3ccco3)nc2c1`, the inhibition of growth at 20 µM in the assay on A549 worked out at 18%; with HT-29, 26.1%; with MDA-MB-231, 19.1%; with PC-3, 56.8%; in the assay with U2OS, 21.4%. Also, the “growth inhibition (GI)” value with ASPC1 and with SK-OV-3 was “inactive” throughout.

`CC(=O)Nc1ccc2nc(C)c(C)nc2c1`: the inhibition of growth at 20 µM with A549 turned out to be 23.4%; in the assay with ASPC1, 26.2%; in the assay with HT-29, 31.7%; with MDA-MB-231, 25.7%; with PC-3, 21.8%; in the assay on SK-OV-3, 4%. The inhibition of growth at 20 µM in the assay on U2OS turned out to be 31.4%.

As for `Cc1ccc(S(=O)(=O)N(c2ccc3nc(-c4cccs4)c(-c4cccs4)nc3c2)S(=O)(=O)c2ccc(C)cc2)cc1`, the “growth inhibition (GI)” value in the assay on A549, in the assay on ASPC1, in the assay on HT-29, in the assay on MDA-MB-231, with PC-3 and with SK-OV-3 was “inactive” in each case. The “growth inhibition (GI)” value in the assay on U2OS is “inactive”.

Regarding `O=C(Nc1ccc(Cl)cc1)Nc1ccc2nc(-c3ccco3)c(-c3ccco3)nc2c1`, the inhibition of growth at 20 µM with A549 came to 99.2%; with ASPC1 it was 81.1%; in the assay on HT-29, 86.3%; in the assay on MDA-MB-231, 92.5%; in the assay with PC-3, 86.4%; in the assay on SK-OV-3 it was 55.8%. Also, the inhibition of growth at 20 µM in the assay with U2OS was found to be 87.4%.

For `O=C(Nc1ccc2nc(-c3ccco3)c(-c3ccco3)nc2c1)N1CCCC1`, the inhibition of growth at 20 µM stood at 23.3% in the assay with A549; 11.6% in the assay with ASPC1; 16.7% with HT-29; 18.2% in the assay on MDA-MB-231; 53.1% in the assay with PC-3; 16.9% with SK-OV-3. Further, the inhibition of growth at 20 µM with U2OS was found to be 46.5%.

Take `O=C(Nc1ccc(-c2ccccc2)cc1)Nc1ccc2nc(-c3ccco3)c(-c3ccco3)nc2c1`: the inhibition of growth at 20 µM is 13.8% with A549; 72.4% with HT-29; 50.2% with MDA-MB-231; 88.5% with PC-3; 46.9% with U2OS. For the same compound, the “growth inhibition (GI)” value in the assay on ASPC1 and in the assay on SK-OV-3 was “inactive” throughout.

For the compound `O=[N+]([O-])c1ccc(NC(=S)Nc2ccc3nc(-c4cccs4)c(-c4cccs4)nc3c2)cc1`, the “growth inhibition (GI)” value in the assay on A549, in the assay with ASPC1 and in the assay on SK-OV-3 was “inactive” throughout. For the same compound, the inhibition of growth at 20 µM in the assay on HT-29 came out at 23.9%; in the assay with MDA-MB-231 it was 53.3%; in the assay with PC-3 it was 19.5%; in the assay on U2OS, 50.6%.

For the compound `O=C(Nc1ccc2nc(-c3ccco3)c(-c3ccco3)nc2c1)N1CCOCC1`, the inhibition of growth at 20 µM is 39.7% with A549, 19.4% with HT-29, 10.9% in the assay on MDA-MB-231 and 48.9% in the assay on PC-3. The “growth inhibition (GI)” value in the assay on ASPC1, in the assay with SK-OV-3 and in the assay with U2OS was “inactive” throughout.

For `O=C(Nc1ccc2nc(-c3ccccc3)c(-c3ccccc3)nc2c1)N1CCCC1`, the inhibition of growth at 20 µM with A549 is 11%; in the assay on ASPC1, 29.4%; in the assay with MDA-MB-231, 16.7%; in the assay on PC-3, 56.9%; in the assay on SK-OV-3, 18.5%; in the assay on U2OS, 54.2%. In the assay on HT-29, the “growth inhibition (GI)” value was “inactive”.

Turning to `O=C(Nc1ccccc1)Nc1ccc2nc(-c3ccco3)c(-c3ccco3)nc2c1`, the inhibition of growth at 20 µM in the assay on A549 came out at 54.6%; with ASPC1, 9.6%; in the assay on HT-29, 52.1%; in the assay with MDA-MB-231, 31.3%; in the assay with PC-3, 70.6%; in the assay on SK-OV-3 it was 24.7%. The inhibition of growth at 20 µM in the assay on U2OS is 59.6%.

As for `CC(=O)Nc1ccc2nc(-c3ccccc3)c(-c3ccccc3)nc2c1`, the “growth inhibition (GI)” value in the assay with A549, in the assay on ASPC1, in the assay with HT-29, in the assay on MDA-MB-231, in the assay with PC-3 and in the assay on SK-OV-3 was “inactive” each time. In addition, the “growth inhibition (GI)” value in the assay on U2OS was “inactive”.

Regarding `CC(=O)Nc1ccc2nc(-c3cccs3)c(-c3cccs3)nc2c1`, the “growth inhibition (GI)” value with A549, in the assay on ASPC1, with HT-29, in the assay with MDA-MB-231, in the assay with PC-3 and in the assay with SK-OV-3 was “inactive” throughout. For the same compound, the “growth inhibition (GI)” value with U2OS was “inactive”.

`Cc1nc2ccc(NC(=O)N3CCCCC3)cc2nc1C`: the “growth inhibition (GI)” value with A549, with ASPC1, in the assay on HT-29, in the assay with MDA-MB-231, in the assay with PC-3 and in the assay with SK-OV-3 was “inactive” throughout. For the same compound, the “growth inhibition (GI)” value in the assay with U2OS was “inactive”.

For `O=[N+]([O-])c1ccc(NC(=S)Nc2ccc3nc(-c4ccco4)c(-c4ccco4)nc3c2)cc1`, the inhibition of growth at 20 µM in the assay on A549 was determined as 19.2%; in the assay with HT-29, 42%; with MDA-MB-231 it was 9%; in the assay with PC-3 it was 43.4%; with U2OS, 32.2%. Moreover, the “growth inhibition (GI)” value in the assay with ASPC1 and in the assay on SK-OV-3 was “inactive” throughout.

On to `Cc1nc2ccc(NC(=O)N3CCCC3)cc2nc1C`, for which the “growth inhibition (GI)” value with A549, in the assay with ASPC1, in the assay on HT-29, with MDA-MB-231, with PC-3 and in the assay on SK-OV-3 was “inactive” each time. The “growth inhibition (GI)” value with U2OS is “inactive”.

On to `O=C(Nc1ccc(F)cc1)Nc1ccc2nc(-c3ccco3)c(-c3ccco3)nc2c1`, for which the inhibition of growth at 20 µM is more than 100% in the assay with A549; more than 100% with ASPC1; 74.2% in the assay with HT-29; 38.4% in the assay on MDA-MB-231; 90.7% in the assay with PC-3; 55.6% with U2OS. Also, the “growth inhibition (GI)” value in the assay with SK-OV-3 was “inactive”.

Consider `Cc1ccc(S(=O)(=O)Nc2ccc3nc(-c4ccccc4)c(-c4ccccc4)nc3c2)cc1`, for which the “growth inhibition (GI)” value in the assay with A549, in the assay on ASPC1, in the assay with HT-29, with MDA-MB-231, with PC-3 and in the assay on SK-OV-3 was “inactive” each time. The “growth inhibition (GI)” value with U2OS was “inactive”.

With `CC(=O)Nc1ccc2nc(-c3ccco3)c(-c3ccco3)nc2c1`, the inhibition of growth at 20 µM in the assay with A549 was found to be 57.8%; in the assay with HT-29 it was 7.6%; in the assay on MDA-MB-231 it was 20.3%; in the assay on PC-3, 57.7%; in the assay with SK-OV-3, 9%. Moreover, the “growth inhibition (GI)” value with ASPC1 and in the assay on U2OS was “inactive” throughout.

On to `Cc1ccc(S(=O)(=O)N(c2ccc3nc(-c4ccco4)c(-c4ccco4)nc3c2)S(=O)(=O)c2ccc(C)cc2)cc1`, for which the “growth inhibition (GI)” value with A549, in the assay with ASPC1, in the assay on HT-29, in the assay with MDA-MB-231, in the assay on PC-3 and with SK-OV-3 was “inactive” in each case. Also, in the assay with U2OS, the “growth inhibition (GI)” value was “inactive”.

Turning to `O=C(Nc1ccccc1)Nc1ccc2nc(-c3cccs3)c(-c3cccs3)nc2c1`, the “growth inhibition (GI)” value with A549, in the assay with ASPC1, in the assay on HT-29, in the assay on MDA-MB-231, with PC-3 and in the assay with SK-OV-3 was “inactive” in each case. For the same compound, the “growth inhibition (GI)” value with U2OS was “inactive”.

Take `O=C(Nc1ccccc1)Nc1ccc2nc(-c3ccccc3)c(-c3ccccc3)nc2c1`: the “growth inhibition (GI)” value in the assay on A549, with ASPC1, in the assay on HT-29, in the assay with MDA-MB-231, with PC-3 and in the assay with SK-OV-3 was “inactive” throughout. Further, the “growth inhibition (GI)” value in the assay with U2OS was “inactive”.
